Source: ChEMBL document CHEMBL4680091, “Discovery of Novel Spiro[3H-indole-3,2'-pyrrolidin]-2(1H)-one Compounds as Chemically Stable and Orally Active Inhibitors of the MDM2-p53 Interaction” (J Med Chem, 2016)
The source made the active and inactive calls. No cut-off for these calls is given here.

What was measured:
[1] = molecular target: Tumour suppressor p53/oncoprotein Mdm2 (Homo sapiens, UniProt Q00987); experiment: Inhibition of GST-tagged MDM2 (amino acids 17 to 111 residues)/p53 (unknown origin) interaction incubated for 15 mins by; format: protein assay
Chain of Tumour suppressor p53/oncoprotein Mdm2 (P04637 whole entry, the tested form may be a part): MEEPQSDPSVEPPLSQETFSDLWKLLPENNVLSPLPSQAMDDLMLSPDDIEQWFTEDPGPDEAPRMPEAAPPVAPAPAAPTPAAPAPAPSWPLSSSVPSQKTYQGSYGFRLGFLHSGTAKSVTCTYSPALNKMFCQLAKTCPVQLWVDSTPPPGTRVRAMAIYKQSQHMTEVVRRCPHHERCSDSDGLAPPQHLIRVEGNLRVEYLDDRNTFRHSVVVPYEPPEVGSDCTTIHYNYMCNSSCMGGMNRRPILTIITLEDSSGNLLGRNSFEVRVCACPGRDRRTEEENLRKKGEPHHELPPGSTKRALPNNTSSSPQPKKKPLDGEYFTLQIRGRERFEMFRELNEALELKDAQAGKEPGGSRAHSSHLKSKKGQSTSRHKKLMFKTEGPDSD
Chain of Tumour suppressor p53/oncoprotein Mdm2 (Q00987 whole entry, the tested form may be a part): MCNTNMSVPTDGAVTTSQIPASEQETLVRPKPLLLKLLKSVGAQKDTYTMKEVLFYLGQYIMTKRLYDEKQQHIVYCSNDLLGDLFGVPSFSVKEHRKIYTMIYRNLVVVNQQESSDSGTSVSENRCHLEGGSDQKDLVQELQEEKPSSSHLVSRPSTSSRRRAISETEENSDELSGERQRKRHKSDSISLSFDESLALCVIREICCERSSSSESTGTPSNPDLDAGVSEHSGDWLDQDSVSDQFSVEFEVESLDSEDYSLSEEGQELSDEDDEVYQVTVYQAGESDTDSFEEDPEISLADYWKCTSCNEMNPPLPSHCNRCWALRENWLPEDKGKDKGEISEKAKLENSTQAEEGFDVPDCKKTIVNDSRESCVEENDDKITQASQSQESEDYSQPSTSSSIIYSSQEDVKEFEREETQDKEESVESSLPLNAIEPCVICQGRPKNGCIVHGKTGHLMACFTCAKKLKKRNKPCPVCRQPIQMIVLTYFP

[2] = AUC (0 to 24 hrs) in NMRI mouse at 50 mg/kg, po; format: ADME, organism-based; parameters: time < 24 hr, route oral, dose 50 mg/kg; conditions: in vivo
Summary of the method: (§1)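 Non-tumor-bearing female NMRI nude mice were given a single dose by one of two routes. The iv arm received 5 mg/kg as a bolus in 25% HP-B-CD. The po arm received 50 mg/kg in 0.5% Natrosol (pH 7-8, NaOH titrated). Both used 10 ml/kg. Plasma levels were measured by LC/MS/MS, n=3 per dose group. Parameters came from non-compartmental analysis, with AUC0-24h by linear trapezoidal interpolation.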

SJSA-1 [3] = experiment: Antiproliferative activity against human SJSA-1 cells expression wild type p53 incubated for 3 days by Alamar Blue dye based assay; format: functional, cell-based; conditions: SJSA-1, 72 h
[4] = Cmax in NMRI mouse at 50 mg/kg, po; format: ADME, organism-based; parameters: route oral, dose 50 mg/kg; conditions: in vivo; summary of the method: as §1
[5] = Volume of distribution at steady state in NMRI mouse at 5 mg/kg, iv; format: ADME, organism-based; conditions: in vivo, read-out: Vdss; summary of the method: as §1
[6] = Oral bio availability in NMRI mouse at 50 mg/kg; format: ADME, organism-based; conditions: in vivo; summary of the method: as §1
[7] = Clearance in NMRI mouse at 5 mg/kg, iv; format: ADME, organism-based; conditions: in vivo; summary of the method: as §1
SK-OV-3 = experiment: Antiproliferative activity against human SK-OV-3 cells expression p53 mutant incubated for 3 days by Alamar Blue dye based assay; format: functional, cell-based; conditions: SK-OV-3, 72 h
Summary of the method: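 p53-mutant SK-OV-3 cells were used in a growth/proliferation assay, with compounds tested up to 25 μM.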

SJSA-1 [8] = experiment: Antitumor activity against human SJSA-1 cells xenografted in BomTac:NMRI-Foxn1^nu mouse assessed as induction of tumor regression at 100 mg/kg, po administered as single dose and measured up to 13 days; format: functional, organism-based; conditions: time day <=13
Summary of the method: (§2)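 NMRI nude mice bearing established subcutaneous SJSA-1 osteosarcoma tumors received oral treatment, with a vehicle control group. There were 8 animals per group. Median tumor volume and median body weight change (% of initial) were tracked.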

[9] = molecular target: E3 ubiquitin-protein ligase Mdm2 (Mus musculus) (UniProt P23804); experiment: In-vivo inhibition of MDM2 in BomTac:NMRI-Foxn1^nu mouse xenografted with human SJSA-1 cells assessed as induction of CDKN1a mRNA expression at 100 mg/kg, po administered as single dose and measured after 6 to 24 hrs by q-RT-PCR analysis; format: functional, organism-based; conditions: time 6-24 hrs, TDE = time-dependent effect
Chain of E3 ubiquitin-protein ligase Mdm2 (Mus musculus) (P23804 whole entry): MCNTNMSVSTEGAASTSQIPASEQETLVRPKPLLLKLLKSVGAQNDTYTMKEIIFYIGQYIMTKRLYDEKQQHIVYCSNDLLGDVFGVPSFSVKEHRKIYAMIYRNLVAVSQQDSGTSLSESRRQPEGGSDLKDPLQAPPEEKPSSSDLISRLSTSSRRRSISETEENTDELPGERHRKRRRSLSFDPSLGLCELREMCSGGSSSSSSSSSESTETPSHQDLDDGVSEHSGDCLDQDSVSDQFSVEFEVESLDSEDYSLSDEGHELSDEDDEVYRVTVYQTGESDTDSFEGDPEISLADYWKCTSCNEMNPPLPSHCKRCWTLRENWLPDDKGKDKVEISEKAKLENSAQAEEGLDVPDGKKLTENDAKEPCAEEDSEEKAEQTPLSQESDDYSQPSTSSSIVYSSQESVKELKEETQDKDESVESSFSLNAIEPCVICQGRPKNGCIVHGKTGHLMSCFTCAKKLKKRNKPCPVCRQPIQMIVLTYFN
Summary of the method: (§3)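 Established subcutaneous SJSA-1 xenografts in NMRI nude mice were dosed once orally at 100 mg/kg, or with vehicle. Tumors were harvested 6 h and 24 h after dosing. TP53 target-gene mRNA was quantified by q-RT-PCR.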

SJSA-1 [10] = experiment: Antitumor activity against human SJSA-1 cells xenografted in BomTac:NMRI-Foxn1^nu mouse assessed as induction of tumor regression at 25 mg/kg, po dosed daily for 13 days; format: functional, organism-based; conditions: time 13.0 day; summary of the method: as §2
[11] = molecular target: E3 ubiquitin-protein ligase Mdm2 (Mus musculus) (UniProt P23804); experiment: In-vivo inhibition of MDM2 in BomTac:NMRI-Foxn1^nu mouse xenografted with human SJSA-1 cells assessed as induction of MDM2 mRNA expression at 100 mg/kg, po administered as single dose and measured after 6 to 24 hrs by q-RT-PCR analysis; format: functional, organism-based; conditions: time 6-24 hrs, TDE = time-dependent effect; summary of the method: as §3
[12] = molecular target: E3 ubiquitin-protein ligase Mdm2 (Mus musculus) (UniProt P23804); experiment: In-vivo inhibition of MDM2 in BomTac:NMRI-Foxn1^nu mouse xenografted with human SJSA-1 cells assessed as induction of cleaved caspse-3 protein accumulation at 100 mg/kg, po administered as single dose and measured after 6 to 24 hrs by mesoscale assay; format: functional, organism-based; conditions: time 6-24 hrs
Summary of the method: (§4)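 In NMRI nude mice with established subcutaneous SJSA-1 tumors, a single oral 100 mg/kg dose was compared with vehicle. Tumors collected at 6 h and 24 h post-dose were analysed for protein biomarkers by Meso-Scale assay.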

[13] = molecular target: E3 ubiquitin-protein ligase Mdm2 (Mus musculus) (UniProt P23804); experiment: In-vivo inhibition of MDM2 in BomTac:NMRI-Foxn1^nu mouse xenografted with human SJSA-1 cells assessed as induction of BBC3 mRNA expression at 100 mg/kg, po administered as single dose and measured after 6 to 24 hrs by q-RT-PCR analysis; format: functional, organism-based; conditions: time 6-24 hrs, TDE = time-dependent effect; summary of the method: as §3
[14] = molecular target: E3 ubiquitin-protein ligase Mdm2 (Mus musculus) (UniProt P23804); experiment: In-vivo inhibition of MDM2 in BomTac:NMRI-Foxn1^nu mouse xenografted with human SJSA-1 cells assessed as induction of MDM2 protein accumulation at 100 mg/kg, po administered as single dose and measured after 6 to 24 hrs by mesoscale assay; format: functional, organism-based; conditions: time 6-24 hrs; summary of the method: as §4
[15] = molecular target: E3 ubiquitin-protein ligase Mdm2 (Mus musculus) (UniProt P23804); experiment: In-vivo inhibition of MDM2 in BomTac:NMRI-Foxn1^nu mouse xenografted with human SJSA-1 cells assessed as induction of TP53 protein accumulation at 100 mg/kg, po administered as single dose and measured after 6 to 24 hrs by mesoscale assay; format: functional, organism-based; conditions: time 6-24 hrs; summary of the method: as §4
[16] = molecular target: E3 ubiquitin-protein ligase Mdm2 (Mus musculus) (UniProt P23804); experiment: In-vivo inhibition of MDM2 in BomTac:NMRI-Foxn1^nu mouse xenografted with human SJSA-1 cells assessed as induction of CDKN1a protein accumulation at 100 mg/kg, po administered as single dose and measured after 6 to 24 hrs by immunohistochemical analysis; format: functional, organism-based; conditions: time 6-24 hrs
Summary of the method: (§5)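 SJSA-1 tumor-bearing NMRI nude mice received one oral dose of 100 mg/kg. Tumors were harvested at 6 h and 24 h. Sections were stained by immunohistochemistry for CDKN1a, TP53 and cleaved CASPASE3.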

[17] = molecular target: E3 ubiquitin-protein ligase Mdm2 (Mus musculus) (UniProt P23804); experiment: In-vivo inhibition of MDM2 in BomTac:NMRI-Foxn1^nu mouse xenografted with human SJSA-1 cells assessed as induction of TP53 protein accumulation at 100 mg/kg, po administered as single dose and measured after 6 to 24 hrs by immunohistochemical analysis; format: functional, organism-based; conditions: time 6-24 hrs; summary of the method: as §5
[18] = molecular target: E3 ubiquitin-protein ligase Mdm2 (Mus musculus) (UniProt P23804); experiment: In-vivo inhibition of MDM2 in BomTac:NMRI-Foxn1^nu mouse xenografted with human SJSA-1 cells assessed as induction of cleaved CASPASE3 protein accumulation at 100 mg/kg, po administered as single dose and measured after 6 to 24 hrs by immunohistochemical analysis; format: functional, organism-based; conditions: time 6-24 hrs; summary of the method: as §5

CC(=O)N1CC[C@H]2[C@@H]1[C@H](c1cccc(Cl)c1F)[C@]1(C(=O)Nc3cc(Cl)ccc31)N2CC1CC1 (racemic) showed an IC50 [1] of 212 nM.

NC(=O)c1ccc([C@H]2C[C@H]3[C@@H](N2)[C@H](c2cccc(Cl)c2F)[C@]2(C(=O)Nc4cc(Cl)ccc42)N3CC2CC2)cc1 gave an AUC(0-t) at 24 h [2] of 100 µM·h, an IC50 (SJSA-1 [3]) of 1450 nM and a Cmax [4] of 6.9 µM. It also gave a Vd [5] of 2 L/kg, a bioavailability [6] of 58% and a clearance [7] of 7.4 mL/min/kg. For the same compound, the IC50 (SK-OV-3) was greater than 25 µM.

Compound O=C1Nc2cc(Cl)ccc2[C@]12N[C@@H](Cc1ccccc1)[C@@H]([N+](=O)[O-])[C@@H]2c1cccc(Cl)c1 (racemic) has an IC50 [1] of 15600 nM.

Compound O=C(O)CN1CC[C@H]2[C@@H]1[C@H](c1cccc(Cl)c1)[C@]1(C(=O)Nc3cc(Cl)ccc31)N2CC1CC1 (racemic) has an IC50 [1] of 80 nM.

Work on O=C(O)CC[C@@H]1N[C@@]2(C(=O)Nc3cc(Cl)ccc32)[C@@H](c2cccc(Cl)c2)[C@@H]1[N+](=O)[O-] (racemic) yielded an IC50 [1] of 16000 nM.

O=C1Nc2cc(Cl)ccc2[C@@]12[C@@H](c1cccc(Cl)c1F)[C@@H]1NCC[C@@H]1N2CC1CC1 gave an IC50 (SJSA-1 [3]) of 2610 nM, an IC50 [1] of 137 nM and an IC50 (SK-OV-3) greater than 25 µM.

COC(=O)c1ccc([C@H]2C[C@H]3[C@@H](N2)[C@H](c2cccc(Cl)c2F)[C@]2(C(=O)Nc4cc(Cl)ccc42)N3CC2CC2)cc1 showed an IC50 [1] of 81 nM.

With NC(=O)CC[C@@H]1N[C@@]2(C(=O)Nc3cc(Cl)ccc32)[C@@H](c2cccc(Cl)c2)[C@@H]1[N+](=O)[O-] (racemic) the IC50 [1] was 13500 nM.

Work on O=C(O)c1ccc([C@H]2C[C@H]3[C@@H](N2)[C@H](c2cccc(Cl)c2F)[C@]2(C(=O)Nc4cc(Cl)ccc42)N3CC2CC2)cc1 yielded an AUC(0-t) at 24 h [2] of 264 µM·h, an IC50 (SJSA-1 [3]) of 471 nM and a Cmax [4] of 21.3 µM. The Vd [5] was 2.1 L/kg, the Activity (SJSA-1 [8]) was “Active” and the inhibition [9] was “Tde”. The Activity (SJSA-1 [10]) was “Active”, the inhibition [11] was “Tde” and the inhibition [12] was “Active”. The inhibition [13] was “Tde”, the inhibition [14] was “Active” and the inhibition [15] was “Active”. The clearance [7] was 7.1 mL/min/kg, the inhibition [16] was “Active” and the inhibition [17] was “Active”. The inhibition [18] was “Active” and the IC50 (SK-OV-3) was greater than 25 µM.

CCOc1cccc(CN2[C@H]3C[C@H](c4ccc(C(=O)O)cc4)N[C@H]3[C@H](c3cccc(Cl)c3F)[C@]23C(=O)Nc2cc(Cl)ccc23)c1 gave an AUC(0-t) at 24 h [2] of 8 µM·h, an IC50 (SJSA-1 [3]) of 67 nM and a Cmax [4] of 3.4 µM. It also gave a Vd [5] of 1 L/kg, a bioavailability [6] of 13% and a clearance [7] of 23.2 mL/min/kg. For the same compound, the IC50 (SK-OV-3) was greater than 25 µM.

For C[C@H]1[C@@H](N)[C@H](c2cccc(Cl)c2F)[C@]2(C(=O)Nc3cc(Cl)ccc32)N1CC1CC1, the IC50 (SJSA-1 [3]) was 2980 nM, the IC50 [1] was 157 nM and the IC50 (SK-OV-3) was greater than 25 µM.

Compound CC(=O)N[C@@H]1[C@H](C)N(CC2CC2)[C@@]2(C(=O)Nc3cc(Cl)ccc32)[C@H]1c1cccc(Cl)c1F has an IC50 [1] of 229 nM.

Compound CCOc1cccc(CN2[C@@H](C)[C@@H](N)[C@H](c3cccc(Cl)c3F)[C@]23C(=O)Nc2cc(Cl)ccc23)c1 (racemic) has an IC50 [1] of 57 nM.

CC(C)CCN1[C@@H](Cn2cncn2)[C@@H](N)[C@H](c2cccc(Cl)c2)[C@]12C(=O)Nc1cc(Cl)ccc12 (racemic) gave an IC50 [1] of 2060 nM.

For O=C(O)C[C@@H]1N[C@@]2(C(=O)Nc3cc(Cl)ccc32)[C@@H](c2cccc(Cl)c2)[C@@H]1[N+](=O)[O-] (racemic), the IC50 [1] was 18600 nM.

CSC[C@@H]1N[C@@]2(C(=O)Nc3cc(Cl)ccc32)[C@@H](c2cccc(Cl)c2)[C@@H]1[N+](=O)[O-] (racemic) gave an IC50 [1] of 24600 nM.
